Test results from ChEMBL document CHEMBL4052675, “Synthesis, biological evaluation and molecular modeling of imidazo[1,2-a]pyridine derivatives as potent antitubulin agents” (Bioorg Med Chem, 2017).
Activity calls are given as the source filed them. No cut-off for these calls is given here.

How the values were obtained:
[1] = system: HT-29; assay: Cytotoxicity against human HT-29 cells after 72 hrs by MTT assay; assay type: functional, cell-based; conditions: HT-29, 72 h
Outline: (§1)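 Cells grown in MEM with 10% FBS; about 4×10^3 cells per well, preincubated 24 h at 37 °C in 5% CO₂, then exposed to compounds for 72 h. MTT at a […] added for 4 h at 37 °C. Formazan dissolved in DMSO; absorbance read at 492 nm against 630 nm reference. Three runs per line; IC50 reported as mean ± SD.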

[2] = system: NCI-H460; assay: Cytotoxicity against human NCI-H460 cells after 72 hrs by MTT assay; assay type: functional, cell-based; conditions: NCI-H460, 72 h; outline: as §1
[3] = system: A549; assay: Cytotoxicity against human A549 cells after 72 hrs by MTT assay; assay type: functional, cell-based; conditions: A549, 72 h; outline: as §1
[4] = system: MKN-45; assay: Cytotoxicity against human MKN45 cells after 72 hrs by MTT assay; assay type: functional, cell-based; conditions: MKN-45, 72 h; outline: as §1
[5] = system: SMMC-7721; assay: Cytotoxicity against human SMMC7721 cells after 72 hrs by MTT assay; assay type: functional, cell-based; conditions: SMMC-7721, 72 h; outline: as §1
[6] = organism: Homo sapiens; assay: Inhibition of tubulin polymerization in human HT-29 cells assessed as abnormal microtubule network formation at 20 nM after 24 hrs by DAPI staining based immunofluorescence microscopic analysis; assay type: cell-based
Outline: (§2)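 HT-29 seeded at 1×10^4 per well, grown 24 h, then treated 24 h; controls received medium. Fixed in 4% formaldehyde/PBS (30 min, −20 °C), permeabilized with 0.2% Triton X-100, and blocked with 5% BSA. Stained with anti-α-tubulin (1:100, overnight, 4 °C), then FITC anti-mouse secondary (1:100, 2 h, 37 °C). DAPI counterstain; imaged by fluorescence microscopy.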

[7] = organism: Homo sapiens; assay: Inhibition of tubulin polymerization in human HT-29 cells assessed as microtubule disruption by measuring scattered short microtubule fragment in cytoplasm at 20 nM after 24 hrs by DAPI staining based immunofluorescence microscopic analysis; assay type: cell-based; outline: as §2
[8] = organism: Homo sapiens; assay: Inhibition of colchicine binding to tubulin (unknown origin) up to 15 uM pretreated for 1 hr followed by colchicine addition by spectrofluorometric method
Outline: (§3)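 Tubulin preincubated 1 h at 37 °C with test agent (0, 1.6, 5, 15 μM), then colchicine added to a final 5 μM. Fluorescence read at excitation 365 nm and emission 435 nm, with buffer blank subtracted. Value is F/F0 × 100%, where F0 is fluorescence of the colchicine–tubulin complex without competitor.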

[9] = system: HT-29; assay: Potency index, ratio of CA-4 IC50 to test compound IC50 for human HT-29 cells; assay type: functional
[10] = organism: Homo sapiens; assay: Inhibition of tubulin polymerization in human HT-29 cells assessed as abnormal microtubule network formation at 88 nM after 24 hrs by DAPI staining based immunofluorescence microscopic analysis; assay type: cell-based; outline: as §2
[11] = organism: Homo sapiens; assay: Inhibition of tubulin polymerization in human HT-29 cells assessed as microtubule disruption by measuring scattered short microtubule fragment in cytoplasm at 88 nM after 24 hrs by DAPI staining based immunofluorescence microscopic analysis; assay type: cell-based; outline: as §2
[12] = system: HT-29; assay: Potency index, ratio of crolibulin IC50 to test compound IC50 for human HT-29 cells; assay type: functional
[13] = organism: Homo sapiens; assay: Inhibition of colchicine binding to tubulin (unknown origin) pretreated for 1 hr followed by colchicine addition by spectrofluorometric method; outline: as §3

SMILES	IC50 [1] [µM]	IC50 [2] [µM]	IC50 [3] [µM]	IC50 [4] [µM]	IC50 [5] [µM]	inhibition [6]	inhibition [7]	inhibition [8]	Ratio IC50 [9]	inhibition [10]	inhibition [11]	Ratio IC50 [12]	inhibition [13]
CCN(CC)Cc1cnc2c(C#N)c(-c3ccc(OC)c(OC)c3OC)cc(-c3ccc(F)cc3)n12	3.01	3.08	1.97	23.4	6.91	–	–	–	–	–	–	–	–
COc1ccc(/C=C\c2cc(OC)c(OC)c(OC)c2)cc1O [COMBRETASTATIN A4]	0.05	0.08	0.43	0.11	1.92	Active	Active	Active	–	–	–	–	–
COc1ccc(-c2cc(-c3ccc(F)cc3)n3c(CN4CCOCC4)cnc3c2C#N)c(OC)c1OC	1.03	9.75	3.56	10.5	4.03	–	–	–	–	–	–	–	–
CN(C)Cc1cn2c(-c3c[nH]c4ccccc34)cc(-c3ccc(F)cc3F)c(C#N)c2n1	0.06	0.19	1.12	1.34	5.3	–	–	–	–	–	–	–	–
N#Cc1c(-c2ccc(F)cc2Cl)cc(-c2c[nH]c3ccccc23)n2cc(CNC3CCCCC3)nc12	0.02	0.08	2.53	3.68	4.88	–	–	–	–	–	–	–	–
N#Cc1c(-c2ccc(F)cc2F)cc(-c2c[nH]c3ccccc23)n2cc(CN3CCOCC3)nc12	2.7	0.19	3.33	7.86	12.8	–	–	–	–	–	–	–	–
CCNCc1cn2c(-c3c[nH]c4ccccc34)cc(-c3ccc(F)cc3F)c(C#N)c2n1	0.05	0.15	0.92	2.77	6.12	–	–	–	–	–	–	–	–
CN1CCN(Cc2cn3c(-c4c[nH]c5ccccc45)cc(-c4ccc(F)cc4F)c(C#N)c3n2)CC1	0.11	0.17	0.92	2.71	3.82	–	–	–	–	–	–	–	–
CCN(CC)Cc1cnc2c(C#N)c(-c3cc(OC)c(OC)c(OC)c3)cc(-c3ccc(F)cc3F)n12	3.51	0.76	> 100	40.6	> 100	–	–	–	–	–	–	–	–
CCNCc1cnc2c(C#N)c(-c3ccc(OC)c(OC)c3OC)cc(-c3ccc(F)cc3)n12	0.91	4.54	3.24	7.88	6.02	–	–	–	–	–	–	–	–
COc1ccc(-c2cc(-c3ccc(F)cc3F)n3c(CN4CCC(C)CC4)cnc3c2C#N)c(OC)c1OC	0.14	0.06	1.46	1.68	3.48	–	–	–	–	–	–	–	–
COc1ccc(-c2cc(-c3ccc(F)cc3F)n3c(CN4CCOCC4)cnc3c2C#N)c(OC)c1OC	0.47	0.08	1.15	2.38	3.2	–	–	–	–	–	–	–	–
CNCc1cn2c(-c3c[nH]c4ccccc34)cc(-c3ccc(F)cc3F)c(C#N)c2n1	0.16	0.2	8.9	18.2	16.2	–	–	–	–	–	–	–	–
CC(C)NCc1cn2c(-c3c[nH]c4ccccc34)cc(-c3ccc(F)cc3F)c(C#N)c2n1	0.08	0.18	1.92	3.34	6.54	–	–	–	–	–	–	–	–
CNCc1cnc2c(C#N)c(-c3ccc(OC)c(OC)c3OC)cc(-c3ccc(F)cc3)n12	0.83	1.88	0.71	3.04	4.42	–	–	–	–	–	–	–	–
COc1ccc(-c2cc(-c3ccc(F)cc3)n3c(CN(C)C)cnc3c2C#N)c(OC)c1OC	0.8	9.33	0.67	6.99	3.02	–	–	–	–	–	–	–	–
CCN(CC)Cc1cn2c(-c3c[nH]c4ccccc34)cc(-c3ccc(F)cc3F)c(C#N)c2n1	0.02	0.11	0.08	3.22	1.92	–	–	–	–	–	–	–	–

SMILES	IC50 [1] [µM]	IC50 [2] [µM]	IC50 [3] [µM]	IC50 [4] [µM]	IC50 [5] [µM]	inhibition [6]	inhibition [7]	inhibition [8]	Ratio IC50 [9]	inhibition [10]	inhibition [11]	Ratio IC50 [12]	inhibition [13]
CC1CCN(Cc2cn3c(-c4c[nH]c5ccccc45)cc(-c4ccc(F)cc4F)c(C#N)c3n2)CC1	0.01	0.2	3.64	2.62	3.55	–	–	–	–	–	–	–	–
COc1ccc(-c2cc(-c3ccc(F)cc3F)n3c(CN4CCCC4)cnc3c2C#N)c(OC)c1OC	1.34	0.06	0.8	7.26	2.38	–	–	–	–	–	–	–	–
CCNCc1cnc2c(C#N)c(-c3ccc(OC)c(OC)c3OC)cc(-c3ccc(F)cc3F)n12	0.09	0.03	0.17	3.52	1.32	–	–	–	–	–	–	–	–
CC(=O)O[C@H]1C(=O)[C@@]2(C)[C@H]([C@H](OC(=O)c3ccccc3)[C@]3(O)C[C@H](OC(=O)[C@H](O)[C@@H](NC(=O)c4ccccc4)c4ccccc4)C(C)=C1C3(C)C)[C@]1(OC(C)=O)CO[C@@H]1C[C@@H]2O	–	–	–	–	–	–	–	inactive	–	–	–	–	–
CNCc1cn2c(-c3c[nH]c4ccccc34)cc(-c3ccc(F)cc3Cl)c(C#N)c2n1	0.12	0.25	1.04	2.44	5.66	–	–	–	–	–	–	–	–
N#Cc1c(-c2ccc(F)cc2F)cc(-c2c[nH]c3ccccc23)n2cc(CNC3CC3)nc12	0.04	0.28	9.66	3.68	6.8	–	–	–	–	–	–	–	–
CN1CCN(Cc2cn3c(-c4c[nH]c5ccccc45)cc(-c4ccc(F)cc4Cl)c(C#N)c3n2)CC1	0.14	0.22	1.55	3.62	7.12	–	–	–	–	–	–	–	–
COc1cc(-c2cc(-c3ccc(F)cc3F)n3c(CN(C)C)cnc3c2C#N)cc(OC)c1OC	0.36	0.67	31	14	62.5	–	–	–	–	–	–	–	–
COc1cc(-c2cc(-c3ccc(F)cc3F)n3c(CN4CCCC4)cnc3c2C#N)cc(OC)c1OC	0.7	0.13	1.2	11.6	2.93	–	–	–	–	–	–	–	–
CCN(CC)Cc1cnc2c(C#N)c(-c3ccc(OC)c(OC)c3OC)cc(-c3ccc(F)cc3F)n12	0.21	0.06	1.04	6.79	1.31	–	–	–	–	–	–	–	–
N#Cc1c(-c2ccc(F)cc2F)cc(-c2c[nH]c3ccccc23)n2cc(CN3CCCC3)nc12	0.04	0.05	1.03	0.48	5.04	–	–	–	–	–	–	–	–
COc1ccc(-c2cc(-c3ccc(F)cc3F)n3c(CN(C)C)cnc3c2C#N)c(OC)c1OC	0.23	0.2	1.98	9.08	6.48	–	–	–	–	–	–	–	–
CNCc1cnc2c(C#N)c(-c3ccc(OC)c(OC)c3OC)cc(-c3ccc(F)cc3F)n12	0.07	0.02	0.13	2.7	1.17	–	–	–	–	–	–	–	–
COc1ccc(-c2cc(-c3ccc(F)cc3)n3c(CN4CCN(C)CC4)cnc3c2C#N)c(OC)c1OC	2.04	3.89	12.4	5.48	24.6	–	–	–	–	–	–	–	–
COc1ccc(-c2cc(-c3ccc(F)cc3)n3c(CN4CCCC4)cnc3c2C#N)c(OC)c1OC	1.95	15.6	1.33	5.84	5.12	–	–	–	–	–	–	–	–
N#Cc1c(-c2ccc(F)cc2F)cc(-c2c[nH]c3ccccc23)n2cc(CNC3CCCCC3)nc12	0.01	0.04	0.54	2.4	5.6	–	–	–	5	Active	Active	52	Dose-dependent effect
